# In ChEMBL document CHEMBL1126198, “A new class of high affinity ligands for the neurokinin A NK2 receptor: psi (CH2NR) reduced peptide bond analogues of neurokinin A4-10” (J Med Chem, 1992):
# Starred links: 1 amine or outer side, 2 acyl side, 3 side chain; linkers in the order of their positions; H or OH if unused. Non-standard residues stand in square brackets, D forms with d. Residues, ends and D or L forms follow the SMILES beside them. *: point of attachment. X3 = N[C@@H](CC(=O)O)C(=O)N[C@@H](CO)CN([C@@H](Cc1ccccc1)C(=O)[*:2])[*:1]; Leuψ(CH2NH)PheNH2 = CC(C)C[C@@H](CN[C@@H](Cc1ccccc1)C(N)=O)N*; X9 = CC(C)CC(=O)N(C[C@H](CC(C)C)N*)[C@@H](CC(C)C)C(N)=O; X7 = CCCN(C[C@H](CC(C)C)N*)[C@@H](Cc1ccccc1)C(N)=O; X4 = CC(C)C[C@H](NC(=O)[C@H](CC(C)C)NCCN*)C(N)=O; X2 = CCN(C[C@H](CC(C)C)N*)[C@@H](CC(C)C)C(N)=O; X8 = CC(C)C[C@@H](CN(C)[C@@H](CC(C)C)C(N)=O)N*; X6 = CC(C)C[C@H](NC[C@H](Cc1ccccc1)N*)C(N)=O; X1 = CC(C)C[C@@H](CN[C@@H](CC(C)C)C(N)=O)N*; X5 = O=C(O)CCCN([C@@H](CO)C(=O)[*:2])[*:1]; βAla = NCCC(=O)O
# Target: T1, Substance-K receptor (Mesocricetus auratus, UniProt P51144)
# T1 sequence (P51144 whole entry): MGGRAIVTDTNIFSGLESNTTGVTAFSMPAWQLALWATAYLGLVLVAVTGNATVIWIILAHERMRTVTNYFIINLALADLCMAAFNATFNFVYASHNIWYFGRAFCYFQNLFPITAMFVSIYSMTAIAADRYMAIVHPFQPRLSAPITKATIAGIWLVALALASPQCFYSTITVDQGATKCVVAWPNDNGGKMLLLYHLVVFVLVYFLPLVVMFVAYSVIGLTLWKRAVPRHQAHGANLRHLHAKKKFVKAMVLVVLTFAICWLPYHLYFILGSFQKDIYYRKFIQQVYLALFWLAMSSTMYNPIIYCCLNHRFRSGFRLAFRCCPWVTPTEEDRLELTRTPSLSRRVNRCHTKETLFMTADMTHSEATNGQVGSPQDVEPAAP
# Assay: Competitive inhibition of [125I]NKA binding to hamster urinary bladder Tachykinin receptor 2
# Format: single protein
# Conditions: not given
row,IC50 [nM],SMILES
1,> 10000,CC(C)C[C@H](NC[C@H](Cc1ccccc1)NC(=O)CNC(=O)[C@@H](NC(=O)[C@H](Cc1ccccc1)NC(=O)[C@H](CO)NC(=O)[C@@H](N)CC(=O)O)C(C)C)C(N)=O (H-DSFVG-X6)
2,1650,CC(C)C[C@H](NC(=O)[C@H](CC(C)C)NC(=O)CNC(=O)[C@@H](NC(=O)[C@H](Cc1ccccc1)NC(=O)[C@H](CO)NCCCC(=O)O)C(C)C)C(N)=O (H-[X5]FVGLL-NH2)
3,193,CC(C)C[C@@H](CN(C)[C@@H](CC(C)C)C(N)=O)NC(=O)CNC(=O)[C@@H](NC(=O)[C@H](Cc1ccccc1)NC(=O)[C@H](CO)NC(=O)[C@@H](N)CC(=O)O)C(C)C (H-DSFVG-X8)
4,> 10000,CC(C)C[C@H](NC(=O)[C@H](CC(C)C)NCCNC(=O)[C@@H](NC(=O)[C@H](Cc1ccccc1)NC(=O)[C@H](CO)NC(=O)[C@@H](N)CC(=O)O)C(C)C)C(N)=O (H-DSFV-X4)
5,108,CC(C)C[C@@H](CN[C@@H](CC(C)C)C(N)=O)NC(=O)CCNC(=O)[C@@H](NC(=O)[C@H](Cc1ccccc1)NC(=O)[C@H](CO)NC(=O)[C@@H](N)CC(=O)O)C(C)C (H-DSFV[βAla]-X1)
6,1,CCCN(C[C@H](CC(C)C)NC(=O)CCNC(=O)[C@@H](NC(=O)[C@H](Cc1ccccc1)NC(=O)[C@H](CO)NC(=O)[C@@H](N)CC(=O)O)C(C)C)[C@@H](Cc1ccccc1)C(N)=O (H-DSFV[βAla]-X7)
7,148,CSCC[C@H](NC(=O)[C@H](CC(C)C)NC(=O)CNC(=O)[C@H](Cc1ccccc1)NC(=O)[C@H](Cc1ccccc1)NC(=O)[C@H](CCC(N)=O)NC(=O)[C@H](CCC(N)=O)NC(=O)[C@@H]1CCCN1C(=O)[C@H](CCCCN)NC(=O)[C@@H]1CCCN1C(=O)[C@@H](N)CCCN=C(N)N)C(N)=O [SUBSTANCE P]
8,136,CC(C)C[C@H](NC(=O)[C@H](CC(C)C)NC(=O)CNC(=O)[C@@H](NC(=O)[C@H](Cc1ccccc1)NC(=O)[C@H](CO)NC(=O)[C@@H](N)CC(=O)O)C(C)C)C(N)=O
9,> 10000,CC(C)C[C@H](NC(=O)[C@H](CC(C)C)NC(=O)CNC(=O)[C@@H](NC[C@H](Cc1ccccc1)NC(=O)[C@H](CO)NC(=O)[C@@H](N)CC(=O)O)C(C)C)C(N)=O
10,162,CC(C)CC(=O)N(C[C@H](CC(C)C)NC(=O)CNC(=O)[C@@H](NC(=O)[C@H](Cc1ccccc1)NC(=O)[C@H](CO)NC(=O)[C@@H](N)CC(=O)O)C(C)C)[C@@H](CC(C)C)C(N)=O (H-DSFVG-X9)
11,> 10000,CC(C)C[C@H](NC(=O)[C@H](CC(C)C)NC(=O)CNC(=O)[C@@H](NC(=O)[C@H](Cc1ccccc1)NC[C@H](CO)NC(=O)[C@@H](N)CC(=O)O)C(C)C)C(N)=O (H-[X3]VGLL-NH2)
12,115,CC(C)C[C@@H](CN[C@@H](CC(C)C)C(N)=O)NC(=O)CNC(=O)[C@@H](NC(=O)[C@H](Cc1ccccc1)NC(=O)[C@H](CO)NC(=O)[C@@H](N)CC(=O)O)C(C)C (H-DSFVG-X1)
13,1,CSCC[C@H](NC(=O)[C@H](CC(C)C)NC(=O)CNC(=O)[C@@H](NC(=O)[C@H](Cc1ccccc1)NC(=O)[C@H](CO)NC(=O)[C@H](CC(=O)O)NC(=O)[C@@H](NC(=O)[C@H](CCCCN)NC(=O)[C@@H](N)Cc1cnc[nH]1)[C@@H](C)O)C(C)C)C(N)=O [NEUROKININ A]
14,277,CCN(C[C@H](CC(C)C)NC(=O)CNC(=O)[C@@H](NC(=O)[C@H](Cc1ccccc1)NC(=O)[C@H](CO)NC(=O)[C@@H](N)CC(=O)O)C(C)C)[C@@H](CC(C)C)C(N)=O (H-DSFVG-X2)
15,10,CC(C)C[C@@H](CN[C@@H](Cc1ccccc1)C(N)=O)NC(=O)CCNC(=O)[C@@H](NC(=O)[C@H](Cc1ccccc1)NC(=O)[C@H](CO)NC(=O)[C@@H](N)CC(=O)O)C(C)C (H-DSFV[βAla]-{Leuψ(CH2NH)PheNH2})
16,5660,CC(C)C[C@H](NC(=O)[C@H](CC(C)C)NC(=O)CNC[C@@H](NC(=O)[C@H](Cc1ccccc1)NC(=O)[C@H](CO)NC(=O)[C@@H](N)CC(=O)O)C(C)C)C(N)=O
17,9,CC(C)C[C@@H](CN[C@@H](Cc1ccccc1)C(N)=O)NC(=O)CNC(=O)[C@@H](NC(=O)[C@H](Cc1ccccc1)NC(=O)[C@H](CO)NC(=O)[C@@H](N)CC(=O)O)C(C)C (H-DSFVG-{Leuψ(CH2NH)PheNH2})

row,SMILES,IC50 [nM]
1,CSCC[C@H](NC(=O)[C@H](CC(C)C)NC(=O)CNC(=O)[C@@H](NC(=O)[C@H](Cc1ccccc1)NC(=O)[C@H](CO)NC(=O)[C@@H](N)CC(=O)O)C(C)C)C(N)=O,6

# System: Cricetinae gen. sp.
# Assay: Compound was evaluated for the competitive antagonism of NKA-stimulated PI (phosphatidylinositol) turnover in hamster urinary bladder tissue using [3H]inositol as radioligand
# Format: functional
# Conditions: read-out: pA2 (converted)
# Procedure, shortened: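 Chopped hamster bladder labeled 1 h at 37 °C with [3H]myo-inositol. Assay run at room temperature in Krebs-HEPES (20 mM). Total inositol phosphates isolated on ion-exchange columns eluted sequentially, starting with water. PI turnover ratio = inositol phosphates cpm / organic extraction phase cpm. Basal level taken without NKA; maximum stimulation with 1 μM NKA. Mean ± SEM of separate experiments.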
row,SMILES,Kb [nM]
1,CC(C)C[C@@H](CN[C@@H](CC(C)C)C(N)=O)NC(=O)CNC(=O)[C@@H](NC(=O)[C@H](Cc1ccccc1)NC(=O)[C@H](CO)NC(=O)[C@@H](N)CC(=O)O)C(C)C (H-DSFVG-X1),200
